In ChEMBL document CHEMBL4004794, “Identification of Neuroprotective Spoxazomicin and Oxachelin Glycosides via Chemoenzymatic Glycosyl-Scanning” (J Nat Prod, 2017):
Activity calls are given as the source filed them. No cut-off for these calls is given here.

Experiments:
Staphylococcus aureus = test: Antibacterial activity against Staphylococcus aureus ATCC 6538 at <= 60 to 120 uM; type: functional
Outline: (§1)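 Run in triplicate by the group's previously reported protocols. Compounds were tested up to 60–120 μM against bacteria and yeast, and up to 20 μM against non-small-cell lung A549 cells. Bacterial strains were S. aureus ATCC 6538, M. luteus NRRL B-287, E. coli NRRL B-3708 and S. enterica ATCC 10708. The yeast was S. cerevisiae ATCC 204508.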

[1] = system: Salmonella enterica subsp. enterica serovar Choleraesuis str. ATCC 10708; test: Antibacterial activity against Salmonella enterica ATCC 10708 at <= 60 to 120 uM; type: functional
Outline: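 Run in triplicate against S. enterica ATCC 10708, a strain obtained from ATCC. Compounds were tested at concentrations up to ≤60−120 μM.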

Saccharomyces cerevisiae = test: Antifungal activity against Saccharomyces cerevisiae ATCC 204508 at <= 60 to 120 uM; type: functional; outline: as §1
Escherichia coli = test: Antibacterial activity against Escherichia coli NRRL B-3708 at <= 60 to 120 uM; type: functional; outline: as §1
A549 = test: Cytotoxicity against human A549 cells at <= 20 uM; type: functional, cell-based; outline: as §1
Micrococcus luteus = test: Antibacterial activity against Micrococcus luteus NRRL B-287 at <= 60 to 120 uM; type: functional; outline: as §1
Hippocampal neurone [2] = test: Neuroprotective activity against EtOH-induced cytotoxicity in Sprague-Dawley rat primary hippocampal neurons assessed as decrease in propidium iodide uptake at 0.01 to 1 uM after 48 hrs by fluorescence microscopic method; type: functional, cell-based
Outline: (§2)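 Rat hippocampus-derived primary cell cultures were exposed for 48 h to 100 mM EtOH, with or without compound (0.01–1.0 μM, dose–response). A DMSO control was included. Damage was read as propidium iodide uptake into compromised cells.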

Hippocampal neurone [3] = test: Neuroprotective activity against EtOH-induced cytotoxicity in Sprague-Dawley rat primary hippocampal neurons assessed as decrease in propidium iodide uptake at 0.01 to 0.1 uM after 48 hrs by fluorescence microscopic method; type: functional, cell-based; outline: as §2
Hippocampal neurone [4] = test: Neuroprotective activity against EtOH-induced cytotoxicity in Sprague-Dawley rat primary hippocampal neurons assessed as decrease in propidium iodide uptake at 0.1 to 1 uM after 48 hrs by fluorescence microscopic method; type: functional, cell-based; outline: as §2
Hippocampal neurone [5] = test: Neuroprotective activity against EtOH-induced cytotoxicity in Sprague-Dawley rat primary hippocampal neurons assessed as decrease in propidium iodide uptake at 1 uM after 48 hrs by fluorescence microscopic method; type: functional, cell-based; outline: as §2

For `C[C@@H](CO)NC(=O)c1ccccc1O[C@@H]1O[C@H](CO)[C@@H](O)[C@H](O)[C@H]1N`, the Activity (Staphylococcus aureus) was “inactive”, the Activity [1] was “inactive” and the Activity (Saccharomyces cerevisiae) was “inactive”. The Activity (Escherichia coli) was “inactive”, the Activity (A549) was “inactive” and the Activity (Micrococcus luteus) was “inactive”.
`O=CN(O)CCC[C@@H](NC(=O)[C@H](CO)NC(=O)[C@@H]1COC(c2ccccc2O)=N1)C(=O)NCCC(=O)N[C@@H]1CCCN(O)C1=O` was tested, and the Activity (Staphylococcus aureus) was “inactive”, the Activity [1] was “inactive” and the Activity (Saccharomyces cerevisiae) was “inactive”. The Activity (Escherichia coli) was “inactive”, the Activity (A549) was “inactive” and the Activity (Micrococcus luteus) was “inactive”.
With `OC[C@@H]1COC(c2ccccc2O)=N1` the Activity (Staphylococcus aureus) was “inactive”, the Activity [1] was “inactive” and the Activity (Saccharomyces cerevisiae) was “inactive”. For the same compound, the Activity (Escherichia coli) was “inactive”, the Activity (A549) was “inactive” and the Activity (Micrococcus luteus) was “inactive”.
With `N[C@H]1[C@H](Oc2ccccc2C2=N[C@H](CO)CO2)O[C@H](CO)[C@@H](O)[C@@H]1O` the Activity (Staphylococcus aureus) was “inactive”, the Activity [1] was “inactive” and the Activity (Hippocampal neurone [2]) was “inactive”. The Activity (Saccharomyces cerevisiae) was “inactive”, the Activity (Escherichia coli) was “inactive” and the Activity (A549) was “inactive”. The Activity (Micrococcus luteus) was “inactive”.
For `C[C@@H](CO)NC(=O)c1ccccc1O[C@@H]1O[C@H](CO)[C@@H](O)[C@H](O)[C@H]1O`, the Activity (Staphylococcus aureus) was “inactive”, the Activity [1] was “inactive” and the Activity (Saccharomyces cerevisiae) was “inactive”. The Activity (Escherichia coli) was “inactive”, the Activity (A549) was “inactive” and the Activity (Micrococcus luteus) was “inactive”.
With `C[C@H](CO)NC(=O)c1ccccc1O` the Activity (Staphylococcus aureus) was “inactive”, the Activity [1] was “inactive” and the Activity (Saccharomyces cerevisiae) was “inactive”. For the same compound, the Activity (Escherichia coli) was “inactive”, the Activity (A549) was “inactive” and the Activity (Micrococcus luteus) was “inactive”.
For `NC(=O)[C@@H]1COC(c2ccccc2O)=N1`, the Activity (Staphylococcus aureus) was “inactive”, the Activity [1] was “inactive” and the Activity (Saccharomyces cerevisiae) was “inactive”. The Activity (Escherichia coli) was “inactive”, the Activity (A549) was “inactive” and the Activity (Micrococcus luteus) was “inactive”.
In the case of `N[C@H]1[C@H](Oc2ccccc2C2=N[C@H](C(=O)N[C@@H](CO)C(=O)N[C@H](CCCN(O)C=O)C(=O)NCCC(=O)N[C@@H]3CCCN(O)C3=O)CO2)O[C@H](CO)[C@@H](O)[C@@H]1O`, the Activity (Staphylococcus aureus) is reported as “inactive”, the Activity [1] is reported as “inactive” and the Activity (Saccharomyces cerevisiae) is reported as “inactive”. The Activity (Escherichia coli) was “inactive”, the Activity (A549) was “inactive” and the Activity (Micrococcus luteus) was “inactive”.
With `C[C@H](CO)NC(=O)c1ccccc1O[C@@H]1O[C@H](CO)[C@@H](O)[C@H](O)[C@H]1O` the Activity (Staphylococcus aureus) was “inactive”, the Activity [1] was “inactive” and the Activity (Saccharomyces cerevisiae) was “inactive”. The Activity (Escherichia coli) was “inactive”, the Activity (A549) was “inactive” and the Activity (Micrococcus luteus) was “inactive”.
`O=C(NC(CO)CO)c1ccccc1O` was tested, and the Activity (Staphylococcus aureus) was “inactive”, the Activity [1] was “inactive” and the Activity (Saccharomyces cerevisiae) was “inactive”. For the same compound, the Activity (Escherichia coli) was “inactive”, the Activity (A549) was “inactive” and the Activity (Micrococcus luteus) was “inactive”.
For `C[C@@H](CO)NC(=O)c1ccccc1O`, the Activity (Staphylococcus aureus) was “inactive”, the Activity [1] was “inactive” and the Activity (Saccharomyces cerevisiae) was “inactive”. For the same compound, the Activity (Escherichia coli) was “inactive”, the Activity (A549) was “inactive” and the Activity (Micrococcus luteus) was “inactive”.
For `OC[C@H]1O[C@@H](OC[C@@H]2COC(c3ccccc3O)=N2)[C@H](O)[C@@H](O)[C@@H]1O`, the Activity (Staphylococcus aureus) was “inactive”, the Activity [1] was “inactive” and the Activity (Saccharomyces cerevisiae) was “inactive”. The Activity (Escherichia coli) was “inactive”, the Activity (A549) was “inactive” and the Activity (Micrococcus luteus) was “inactive”.
`NC(=O)[C@@H]1COC(c2ccccc2O[C@@H]2O[C@H](CO)[C@@H](O)[C@H](O)[C@H]2O)=N1` was tested, and the Activity (Staphylococcus aureus) was “inactive”, the Activity [1] was “inactive” and the Activity (Saccharomyces cerevisiae) was “inactive”. For the same compound, the Activity (Hippocampal neurone [3]) was “inactive”, the Activity (Escherichia coli) was “inactive” and the Activity (A549) was “inactive”. The Activity (Micrococcus luteus) was “inactive” and the Activity (Hippocampal neurone [4]) was “Active”.
For `OC[C@@H]1COC(c2ccccc2O[C@@H]2O[C@H](CO)[C@@H](O)[C@H](O)[C@H]2O)=N1`, the Activity (Staphylococcus aureus) was “inactive”, the Activity [1] was “inactive” and the Activity (Saccharomyces cerevisiae) was “inactive”. The Activity (Hippocampal neurone [3]) was “Active”, the Activity (Hippocampal neurone [5]) was “inactive” and the Activity (Escherichia coli) was “inactive”. The Activity (A549) was “inactive” and the Activity (Micrococcus luteus) was “inactive”.
With `O=C(NC(CO)CO)c1ccccc1O[C@@H]1O[C@H](CO)[C@@H](O)[C@H](O)[C@H]1O` the Activity (Staphylococcus aureus) was “inactive”, the Activity [1] was “inactive” and the Activity (Saccharomyces cerevisiae) was “inactive”. For the same compound, the Activity (Escherichia coli) was “inactive”, the Activity (A549) was “inactive” and the Activity (Micrococcus luteus) was “inactive”.
`C[C@H](CO)NC(=O)c1ccccc1O[C@@H]1O[C@H](CO)[C@@H](O)[C@H](O)[C@H]1N` was tested, and the Activity (Staphylococcus aureus) was “inactive”, the Activity [1] was “inactive” and the Activity (Saccharomyces cerevisiae) was “inactive”. The Activity (Escherichia coli) was “inactive”, the Activity (A549) was “inactive” and the Activity (Micrococcus luteus) was “inactive”.
`N[C@H]1[C@H](Oc2ccccc2C(=O)NC(CO)CO)O[C@H](CO)[C@@H](O)[C@@H]1O` was tested, and the Activity (Staphylococcus aureus) was “inactive”, the Activity [1] was “inactive” and the Activity (Saccharomyces cerevisiae) was “inactive”. The Activity (Escherichia coli) was “inactive”, the Activity (A549) was “inactive” and the Activity (Micrococcus luteus) was “inactive”.
With `O=CN(O)CCC[C@@H](NC(=O)[C@H](CO)NC(=O)[C@@H]1COC(c2ccccc2O[C@@H]2O[C@H](CO)[C@@H](O)[C@H](O)[C@H]2O)=N1)C(=O)NCCC(=O)N[C@@H]1CCCN(O)C1=O` the Activity (Staphylococcus aureus) was “inactive”, the Activity [1] was “inactive” and the Activity (Saccharomyces cerevisiae) was “inactive”. For the same compound, the Activity (Escherichia coli) was “inactive”, the Activity (A549) was “inactive” and the Activity (Micrococcus luteus) was “inactive”.
